From PubChem BioAssay
KCNK9 block = human KCNK9 channel inhibition; Q9NPC2; HEK293 KCNK9, FluxOR thallium flux fluorescence; hits give low values; B-score at 10 µM; 310,000 tested, 1.2% active;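 active means ratio B-score over 3 SD below the library mean, with starting fluorescence within 5 SD of its mean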;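 further: negative B-score means less thallium flux so channel inhibition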
KCNQ1 inh = inhibitors of human KCNQ1 potassium channel; P51787; CHO-K1 KCNQ1, FluxOR thallium flux fluorescence; hits give high values; B-score at 10 µM; 310,000 tested, 1.3% active;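 active means compounds whose thallium flux B-score, printed positive for inhibition, exceeds three library SD while starting fluorescence stays within three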;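 further: channel opened by potassium depolarization with thallium stimulus after 20 min compound exposure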
KCNQ1 act = potentiates or activates the human KCNQ1 potassium channel. CHO-K1 KCNQ1, thallium flux FluxOR fluorescence; hits give high values. 310,000 tested, 0.35% active. P51787. B-score at 10 µM;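 active means fluorescence ratio B-score, a plate-corrected score, at least three library SD, with initial intensity B-score within 5 SD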
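Schedule – 37 °C overnight plating, 90-min dark dye load, 20-min compound pretreatment · System – stable KCNQ1 CHO-K1 line · Probe or stimulus – thallium- and potassium-containing depolarizing buffer · Measured by – kinetic FluxOR fluorescence, 10 s baseline plus 110 s post-stimulus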
KCNK3 inh = human KCNK3 channel inhibition, primary screen. CHO-KCNK3 thallium flux, FluxOR fluorescence; hits give low values. B-score at 10 µM. 340,000 tested, 0.84% active;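 active means B-score under library mean minus 4 SD, starting fluorescence ratio at most library mean plus 5 SD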;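 further: more negative B-score means stronger inhibition of thallium flux through KCNK3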
hERG protect = shields human hERG channel from block by proarrhythmic agents. AID 1511. CHO-hERG, FluxOR thallium flux, dofetilide IC70 present. activation (rescue from dofetilide block), less the hit threshold, % at 10 µM. 310,000 tested, 0.51% active;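 active means activation above the mean of controls blocked by dofetilide plus 5 SD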;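 further: thallium influx through hERG after potassium depolarization seen as dye fluorescence rise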
Cl transport mod = modulators of human KCC2 chloride dependent transport | Q9H2X9 | KCC2 cells, thallium flux FluoZin-2 fluorescence | B-score of Tl+ flux slope (higher = more flux/activation; lower = inhibition) at 10 µM | 190,000 tested, 2.2% active;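 active means thallium flux slope and its plate-corrected score both differing from the plate sample mean at a set confidence after two filtering rounds, in either direction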;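 further: slope of fluorescence scaled to starting intensity during 10 to 20 s after thallium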
KCNK3 confirm = human KCNK3 channel inhibition, confirmation assay; shares compounds with KCNK3 inh; 2,400 tested, 99% active; ratio percent of control, % at 10 µM; CHO-KCNK3 thallium flux, FluxOR fluorescence; 0% buffer, 100% carvedilol maximal block;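 active means ratio percent of control, averaged over triplicates, above buffer control mean plus 5 SD, cut at about 64% in these data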;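 further: ratio is the fluorescence rise from min to max over baseline after thallium stimulus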
KCNK3 noninduced = KCNK3 inhibitor counter-screen hit in non-induced cells; shares compounds with KCNK3 inh; non-induced KCNK3 parental cells, FluxOR thallium flux; hits give low values; thallium flux ratio (lower = more inhibition) at 10 µM; 2,400 tested, 40% active; AID 651747;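 active means thallium flux ratio, averaged over three wells, more than 5 SD below the buffer control mean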;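 further: host cells are CHO cells without KCNK3 induction; ratio is peak minus trough fluorescence over baseline then normalized to buffer controls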
Numbers without * were called inactive. In the library only some 4.1% were active in any assay of this set; here they are far more common.

CC(Oc1cccc(Cl)c1)C(=O)Nc1ccc(S(=O)(=O)N(C)C2CCN(C)CC2)cc1 (stereo not drawn) was read as KCNK3 inh inactive.
`O=C(NCCn1cc(SCc2ccc(F)cc2)c2ccccc21)c1ccccc1F` gave KCNK9 block -7.5*, KCNQ1 inh 11*, KCNQ1 act inactive, KCNK3 inh -16*, hERG protect -23, Cl transport mod 0.09, KCNK3 confirm 140* and KCNK3 noninduced 0.12*.
Screening CCCCOc1ccc(N2C(=O)C(C)CNC2=S)cc1 (stereo not drawn) returned KCNK3 inh inactive.
O=C(/C=C/c1cccc([N+](=O)[O-])c1)NCCSc1ccccc1 was read as KCNK9 block inactive, KCNQ1 inh inactive, KCNQ1 act inactive, KCNK3 inh inactive and hERG protect -11.
Screening CCN(C(=O)COC(=O)CSc1cc(C)c2ccccc2n1)c1ccccc1 returned KCNK9 block inactive, KCNQ1 inh inactive, KCNQ1 act inactive, KCNK3 inh -9.6*, hERG protect -15, KCNK3 confirm 97* and KCNK3 noninduced inactive.
`CC(=Nc1ccc(Br)cc1)c1sc2ccccc2c1O` gave KCNK9 block inactive, KCNQ1 inh inactive, KCNQ1 act inactive, KCNK3 inh -11*, hERG protect -8, Cl transport mod 0.61, KCNK3 confirm 131* and KCNK3 noninduced inactive.
COc1cc(C(=O)N/N=C/c2ccc(OC(=O)c3cccc(C)c3)c(OC)c2)ccc1O was read as KCNK9 block inactive, KCNQ1 inh 8*, KCNQ1 act inactive, KCNK3 inh -8.7*, hERG protect -21, KCNK3 confirm 82* and KCNK3 noninduced inactive.
For CCOc1cc(/C=N/NS(=O)(=O)c2ccccc2)ccc1OS(=O)(=O)c1ccc(C)cc1 the results were KCNK9 block inactive, KCNQ1 inh inactive, KCNQ1 act inactive, KCNK3 inh -9.4*, hERG protect -13, Cl transport mod 0.1, KCNK3 confirm 102* and KCNK3 noninduced inactive.
`Cc1ccc(S(=O)(=O)N/N=C\c2ccc(Cl)c([N+](=O)[O-])c2)cc1` gave KCNK9 block inactive, KCNQ1 inh inactive, KCNQ1 act inactive, KCNK3 inh inactive and hERG protect -9.
`O=C(C[n+]1cccc(Br)c1)c1ccc(-c2ccccc2)cc1` gave KCNK9 block inactive, KCNQ1 inh inactive, KCNQ1 act inactive, KCNK3 inh inactive and hERG protect -9.
CSCC(=O)N1CCCC(N2CCN(c3cccc(C(F)(F)F)c3)CC2)C1 (stereo not drawn) was read as KCNK9 block inactive, KCNQ1 inh inactive, KCNQ1 act inactive, KCNK3 inh inactive and hERG protect -3.
For COC(=O)C1=C(C)NC(=S)NC1c1ccc(-c2cc(Cl)ccc2Cl)o1 (stereo not drawn) the results were KCNK9 block inactive, KCNQ1 inh inactive, KCNQ1 act inactive, KCNK3 inh -8.9*, hERG protect -13, Cl transport mod -0.24, KCNK3 confirm 107* and KCNK3 noninduced inactive.
O=C(CCN1c2ccccc2Sc2ccccc21)OCc1nnc(-c2ccccc2)o1 was read as KCNK9 block inactive, KCNQ1 inh inactive, KCNQ1 act inactive, KCNK3 inh -9.5*, hERG protect -6, Cl transport mod -0.073, KCNK3 confirm 73* and KCNK3 noninduced inactive.
`Cc1ccc(SCCN2CCN(C)CC2)cc1` gave KCNK9 block inactive, KCNQ1 inh inactive, KCNQ1 act inactive, KCNK3 inh inactive and hERG protect -7.
COc1ccc(-n2ncc3c2CC(C)(C)CC3NC(=O)Cc2nonc2C)cc1 (stereo not drawn) was read as KCNK9 block inactive, KCNQ1 inh inactive, KCNQ1 act inactive, KCNK3 inh inactive and hERG protect -8.
For N#CC1(NC(=O)COc2cccnc2[N+](=O)[O-])CCCCC1 the results were KCNK3 inh inactive.
For CC1=C(C(=O)Nc2cccc(C(=O)NCc3ccc(F)cc3)c2)SCCO1 the results were KCNK9 block inactive, KCNQ1 inh inactive, KCNQ1 act inactive, KCNK3 inh -9*, hERG protect -9, KCNK3 confirm 84* and KCNK3 noninduced inactive.
`O=S(=O)(c1cc(Br)ccc1Br)N1CCCCCC1` gave KCNK9 block inactive, KCNQ1 inh inactive, KCNQ1 act inactive, KCNK3 inh -11*, hERG protect -4, KCNK3 confirm 129* and KCNK3 noninduced 0.14*.
`Nc1cc2c(cc1Cl)-c1ccccc1C2=NO` gave KCNK3 inh inactive.
C/C(=C\COc1ccc2ccc(=O)oc2c1)CC[C@@H](O)C(C)(C)O was read as KCNK3 inh inactive.
For CCOC(=O)c1[nH]c(C)c(C(=O)O)c1C the results were Cl transport mod -1.1.
For C/C(=N\N=C1\NC(=O)C(Cc2ccccc2)S1)c1ccccc1 (stereo not drawn) the results were KCNK9 block inactive, KCNQ1 inh inactive, KCNQ1 act inactive, KCNK3 inh -10*, hERG protect -3, Cl transport mod 1, KCNK3 confirm 103* and KCNK3 noninduced 0.16*.
Screening CCOC(=O)c1cnc2ccc(C)cc2c1NCCN1CCOCC1 returned KCNK9 block inactive, KCNQ1 inh inactive, KCNQ1 act inactive, KCNK3 inh -8.8*, hERG protect -2, KCNK3 confirm 100* and KCNK3 noninduced inactive.
